Columns and labels:
[1] = biological target: T1, C-C chemokine receptor type 3 (Homo sapiens, UniProt P51677); assay: Inhibitory activity against recombinant human Chemokine receptor type 3 (CCR3) expressed in chinese hamster ovary cells; assay type: cell-based, CHO
T1 sequence (P51677 whole entry): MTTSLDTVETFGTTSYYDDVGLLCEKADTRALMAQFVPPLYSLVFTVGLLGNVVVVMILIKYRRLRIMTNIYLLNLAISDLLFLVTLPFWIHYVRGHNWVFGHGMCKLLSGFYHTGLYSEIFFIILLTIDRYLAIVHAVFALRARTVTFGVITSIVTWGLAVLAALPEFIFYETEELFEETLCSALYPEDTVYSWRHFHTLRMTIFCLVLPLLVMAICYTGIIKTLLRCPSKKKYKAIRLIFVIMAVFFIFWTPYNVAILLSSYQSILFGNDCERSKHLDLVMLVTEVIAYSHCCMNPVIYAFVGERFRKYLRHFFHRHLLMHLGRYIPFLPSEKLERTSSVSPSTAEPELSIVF
Summary of the method: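 CHO cells transfected with human CCR3, 5×10^5 per well, incubated 30 min at room temperature with 150 pM (final) 125I-labeled human eotaxin and compound. Binding buffer: RPMI 1640 with 0.5% BSA, 20 mM HEPES, 5 mM MgCl2. Filtration on protamine-treated filter plates, washed with binding buffer plus 0.5 M NaCl, filter counted. Nonspecific binding defined with 100 nM eotaxin. Percent inhibition taken against compound-free total binding. IC50 values are the mean of usually three determinations.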

[2] = biological target: T2, C-C chemokine receptor type 1 (Homo sapiens, UniProt P32246); assay: Inhibitory activity against human Chemokine receptor type 1 expressed in chinese hamster ovary cells; assay type: cell-based, CHO
T2 sequence (P32246 whole entry): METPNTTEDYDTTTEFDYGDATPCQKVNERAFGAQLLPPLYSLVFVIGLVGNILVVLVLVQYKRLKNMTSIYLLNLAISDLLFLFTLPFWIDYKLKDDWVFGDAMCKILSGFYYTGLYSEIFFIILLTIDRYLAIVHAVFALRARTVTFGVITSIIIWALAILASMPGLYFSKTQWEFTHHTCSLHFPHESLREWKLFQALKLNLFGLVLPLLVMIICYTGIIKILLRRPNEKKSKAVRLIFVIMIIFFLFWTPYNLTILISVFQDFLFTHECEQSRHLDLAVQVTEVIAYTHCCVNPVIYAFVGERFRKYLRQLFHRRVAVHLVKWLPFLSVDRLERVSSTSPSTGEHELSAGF

IC50 [1] | IC50 [2] | SMILES
9200 nM |  | O=C(NCCc1ccc(F)cc1)Nc1ccccc1CN1CCN(Cc2ccccc2)CC1
125 nM |  | CC(=O)c1cccc(NC(=O)Nc2ccccc2CN2CCC(Cc3ccc(F)cc3)CC2)c1
900 nM | > 10000 nM | O=C(Nc1ccccc1)Nc1ccccc1CN1CCC(Cc2ccccc2)CC1
3800 nM |  | O=C(NCCc1ccc(F)cc1)Nc1ccccc1CN1CCC(Cc2ccccc2)CC1
2800 nM |  | N#Cc1cccc(NC(=O)NCc2ccccc2CN2CCC(Cc3ccccc3)CC2)c1
140 nM | > 10000 nM | N#Cc1cccc(NC(=O)Nc2ccccc2CCN2CCC(Cc3ccccc3)CC2)c1
450 nM | > 10000 nM | O=C(Nc1ccc2c[nH]nc2c1)Nc1ccccc1CN1CCC(Cc2ccccc2)CC1
361 nM |  | O=C(Nc1ccccc1)Nc1ccccc1CN1CCC(Cc2ccc(F)cc2)CC1
750 nM | > 10000 nM | COc1ccc(NC(=O)Nc2ccccc2CN2CCC(Cc3ccccc3)CC2)cc1
750 nM | > 10000 nM | N#Cc1cccc(NC(=O)Nc2ccccc2CN2CCC(Cc3ccccc3)CC2)c1
5950 nM | 240 nM | O=C(NCCCCO)NCC(CCCN1CCC(O)(c2ccc(Cl)cc2)CC1)(c1ccccc1)c1ccccc1
14 nM |  | N#Cc1cccc(NC(=O)Nc2ccccc2CCN2CCC(Cc3ccc(F)cc3)CC2)c1
14100 nM | > 50000 nM | N#CC(CCCN1CCN(Cc2ccccc2)CC1)(c1ccccc1)c1ccccc1
1750 nM | > 50000 nM | O=C(Nc1cc(F)ccc1F)Nc1ccccc1CN1CCC(Cc2ccccc2)CC1
8300 nM | < 780 nM | O=C(NCc1ccccc1)NCC(CCCN1CCC(O)(c2ccc(Cl)cc2)CC1)(c1ccccc1)c1ccccc1
600 nM | > 10000 nM | COc1cccc(NC(=O)Nc2ccccc2CN2CCC(Cc3ccccc3)CC2)c1
2650 nM |  | O=C(NCC(c1ccccc1)c1ccccc1)Nc1ccccc1CN1CCC(Cc2ccccc2)CC1
2400 nM | 125 nM | O=C(NCC1CCCCC1)NCC(CCCN1CCC(O)(c2ccc(Cl)cc2)CC1)(c1ccccc1)c1ccccc1
17 nM |  | O=C(Nc1ccccc1)Nc1cccc(C(=O)O)c1CN1CCC(Cc2ccc(F)cc2)CC1
7350 nM |  | O=C(NCc1ccc2c(c1)OCO2)Nc1ccccc1CN1CCC(C(=O)c2ccccc2)CC1

IC50 [1] | IC50 [2] | SMILES
35 nM |  | O=C(Nc1ccc(F)cc1)Nc1ccccc1CCN1CCC(Cc2ccc(F)cc2)CC1
3700 nM |  | O=C(Nc1cccc(CN2CCC(Cc3ccccc3)CC2)c1)NC1CCN(Cc2ccccc2)CC1
11 nM |  | COc1cccc(NC(=O)Nc2ccccc2CCN2CCC(Cc3ccc(F)cc3)CC2)c1
53 nM |  | O=C(Nc1ccccc1)Nc1cccc(CO)c1CN1CCC(Cc2ccc(F)cc2)CC1
3500 nM | 167 nM | O=C(NCC(CCCN1CCC(O)(c2ccc(Cl)cc2)CC1)(c1ccccc1)c1ccccc1)Nc1ccncc1
2600 nM | > 10000 nM | O=C(NCCCO)Nc1ccccc1CN1CCC(Cc2ccccc2)CC1
2400 nM |  | COc1cccc(NC(=O)NCc2ccccc2CN2CCC(Cc3ccccc3)CC2)c1
360 nM |  | COc1cccc(NC(=O)Nc2cc(CO)ccc2CN2CCC(Cc3ccccc3)CC2)c1
180 nM | > 10000 nM | COc1cccc(NC(=O)Nc2ccccc2CCN2CCC(Cc3ccccc3)CC2)c1
3400 nM | > 10000 nM | O=C(NCc1ccccc1)Nc1ccccc1CN1CCC(Cc2ccccc2)CC1
114 nM |  | N#Cc1cccc(NC(=O)Nc2cc(CO)ccc2CN2CCC(Cc3ccccc3)CC2)c1
11000 nM |  | O=C(Nc1cc(F)ccc1F)Nc1ccccc1CN1CCC(c2ccccc2)CC1
1750 nM |  | O=C(NCc1ccc2c(c1)OCO2)Nc1ccccc1CN1CCC(Cc2ccccc2)CC1
1300 nM |  | COc1ccc(NC(=O)NCc2ccccc2CN2CCC(Cc3ccccc3)CC2)cc1
450 nM |  | N#Cc1cccc(NC(=O)Nc2cccc(CN3CCC(Cc4ccccc4)CC3)c2)c1
9 nM |  | COC(=O)c1cccc(NC(=O)Nc2ccccc2)c1CN1CCC(Cc2ccc(F)cc2)CC1
3900 nM |  | O=C(NCC(c1ccccc1)c1ccccc1)Nc1ccccc1CN1CCC(C(=O)c2ccccc2)CC1
620 nM |  | O=C(Nc1cccc(CN2CCC(Cc3ccccc3)CC2)c1)Nc1ccc2[nH]ncc2c1
249 nM |  | O=C(Nc1ccccc1)Nc1ccccc1C(O)CN1CCC(Cc2ccccc2)CC1 (stereo not given)
24 nM |  | O=C(Nc1ccccc1)Nc1ccccc1C(O)CN1CCC(Cc2ccc(F)cc2)CC1 (stereo not given)

Further lines, the compound ahead of its results:

SMILES | IC50 [1] | IC50 [2]
C[N+]1(Cc2cc3c(cc2NC(=O)Nc2cccc(C#N)c2)OCO3)CCC(Cc2ccc(F)cc2)CC1 (stereo not given) | 2 nM | 
N#Cc1cccc(NC(=O)Nc2ccc(CO)cc2CN2CCC(Cc3ccc(F)cc3)CC2)c1 | 55 nM | 
CN(C)CCNC(=O)NCC(CCCN1CCC(O)(c2ccc(Cl)cc2)CC1)(c1ccccc1)c1ccccc1 | 2230 nM | 67 nM
COc1ccc(NC(=O)NCC(CCCN2CCC(O)(c3ccc(Cl)cc3)CC2)(c2ccccc2)c2ccccc2)cc1 | 7600 nM | 780 nM
c1ccc(CCCCN2CCN(Cc3ccccc3)CC2)cc1 | 8400 nM | 
COC(=O)c1ccc(CN2CCC(Cc3ccccc3)CC2)c(NC(=O)Nc2cccc(OC)c2)c1 | 777 nM | 
COC(=O)c1cccc(NC(=O)Nc2cccc(OC)c2)c1CN1CCC(Cc2ccc(F)cc2)CC1 | 11 nM | 
N#CC(CCCN1CCC(Cc2ccccc2)CC1)(c1ccccc1)c1ccccc1 | 4600 nM | > 50000 nM
COC(=O)c1ccc(NC(=O)Nc2cccc(C(C)=O)c2)c(CN2CCC(Cc3ccc(F)cc3)CC2)c1 | 42 nM | 
O=C(Nc1ccc2[nH]ncc2c1)Nc1cc2c(cc1CN1CCC(Cc3ccccc3)CC1)OCO2 | 260 nM | 
N#Cc1cccc(NC(=O)Nc2cc3c(cc2CN2CCC(Cc4ccc(F)cc4)CC2)OCO3)c1 | 85 nM | 
COC(=O)c1ccc(NC(=O)Nc2cccc(C#N)c2)c(CN2CCC(Cc3ccc(F)cc3)CC2)c1 | 67 nM | 
N#Cc1cccc(NC(=O)Nc2c(CN3CCC(Cc4ccc(F)cc4)CC3)ccc3ccccc23)c1 | 529 nM | 
c1ccc(CC2CCN(Cc3ccccc3)CC2)cc1 | 8300 nM | > 50000 nM
Fc1ccc(CCCN2CCC3C(C2)c2cccc4c2N3CC4)cc1 (stereo not given) | 1000 nM | 
O=C(Cc1ccc(F)cc1)Nc1ccccc1CCN1CCC(Cc2ccc(F)cc2)CC1 | 153 nM | 
OC1(c2ccc(Cl)cc2)CCN(CCCCc2ccccc2)CC1 | 14500 nM | 
CC1C2=C(CC=CC2)C(=O)N1CC1CCN(CCc2ccccc2)CC1 (stereo not given) | 12000 nM | 
CC(=O)c1cccc(NC(=O)Nc2cc3c(cc2CN2CCC(Cc4ccc(F)cc4)CC2)OCO3)c1 | 40 nM | 
c1ccc(CCN2CCC(Cc3ccccc3)CC2)cc1 | 7100 nM | > 50000 nM

SMILES | IC50 [1] | IC50 [2]
COc1cccc(NC(=O)Nc2ccc(CO)cc2CN2CCC(Cc3ccc(F)cc3)CC2)c1 | 47 nM | 
C[N+]1(Cc2cc(O)ccc2NC(=O)Nc2cccc(C#N)c2)CCC(Cc2ccccc2)CC1 (stereo not given) | 21 nM | 
N#CC(CCCN1CCC(O)(c2ccc(Cl)cc2)CC1)(c1ccccc1)c1ccccc1 [BERLEX COMPOUND] | 9000 nM | 630 nM
O=C(Nc1cc(F)ccc1F)Nc1ccccc1CN1CCC(C(=O)c2ccccc2)CC1 | 4650 nM | 
CC(=O)c1cccc(NC(=O)Nc2cc3c(cc2CN2CCC(Cc4ccccc4)CC2)OCO3)c1 | 228 nM | 
N#Cc1cccc(NC(=O)Nc2ccc(O)cc2CN2CCC(Cc3ccccc3)CC2)c1 | 277 nM | 
N#Cc1cccc(NC(=O)Nc2cc3c(cc2CN2CCC(Cc4ccccc4)CC2)OCO3)c1 | 237 nM | 
CC(=O)c1cccc(NC(=O)Nc2cc3c(cc2C[N+]2(C)CCC(Cc4ccc(F)cc4)CC2)OCO3)c1 (stereo not given) | 1 nM | 
O=C1CC2(CCc3ccccc32)C(=O)N1CC1CCN(CCc2ccccc2)CC1 (stereo not given) | 2000 nM | 
COC(=O)c1cccc(NC(=O)Nc2cccc(C#N)c2)c1CN1CCC(Cc2ccc(F)cc2)CC1 | 7 nM | 
COC(=O)c1ccc(NC(=O)Nc2cccc(OC)c2)c(CN2CCC(Cc3ccc(F)cc3)CC2)c1 | 64 nM | 
N#Cc1cccc(NC(=O)Nc2ccc(C(N)=O)cc2CN2CCC(Cc3ccc(F)cc3)CC2)c1 | 8 nM | 
COc1cccc(NC(=O)Nc2cc3c(cc2CN2CCC(Cc4ccc(F)cc4)CC2)OCO3)c1 | 141 nM | 
N#Cc1cccc(NC(=O)Nc2ccccc2CN2CCC(Cc3ccc(F)cc3)CC2)c1 | 310 nM | 
N#Cc1cccc(NC(=O)Nc2cccc(C(N)=O)c2CN2CCC(Cc3ccc(F)cc3)CC2)c1 | 3 nM | 
O=C(NCCCO)NC(Cc1ccccc1)c1ccccc1 (stereo not given) | 50000 nM | 
COc1cccc(NC(=O)Nc2ccccc2C(O)CN2CCC(Cc3ccc(F)cc3)CC2)c1 (stereo not given) | 21 nM | 
C[N+]1(Cc2cc3c(cc2NC(=O)Nc2cccc(C#N)c2)OCO3)CCC(Cc2ccccc2)CC1 (stereo not given) | 11 nM | 
N#Cc1cccc(NC(=O)Nc2ccccc2C(O)CN2CCC(Cc3ccc(F)cc3)CC2)c1 (stereo not given) | 11 nM | 

Source: ChEMBL document CHEMBL1135587, “Discovery and structure-activity relationship of N-(ureidoalkyl)-benzyl-piperidines as potent small molecule CC chemokine receptor-3 (CCR3) antagonists” (J Med Chem, 2002)
